Assay results collected from several papers.
Protocols differ between the studies behind these lines.
Target: Tyrosine-protein kinase BTK (BTK, Homo sapiens, UniProt Q06187)

C=CC(=O)Nc1cc(Nc2nccc(Nc3cc(Cl)c(F)cc3C(C)(C)O)n2)c(OC)cc1N1CC[C@@H](N(C)C)C1  inhibition (enzyme activity; inhibitor; 1 µM): 96%
CCN(CC)CCNC(=O)c1c(C)[nH]c(/C=C2\C(=O)Nc3ccc(F)cc32)c1C  inhibition (enzyme activity; inhibitor; 0.3 µM): 16%
CCN(CC)CCNC(=O)c1c(C)[nH]c(/C=C2\C(=O)Nc3ccc(F)cc32)c1C  inhibition (binding; competition with immobilised ligand; 0.1 µM): 91.3%
COc1cc2ncnc(Nc3ccc(Oc4ccccc4)c(C)c3C)c2cc1OC  inhibition (enzyme activity; inhibitor; 1 µM): 33%
CS(=O)(=O)Nc1cccc(-c2csc(NC(=O)CSc3nc4nccnc4c(=O)n3CCc3ccccc3)n2)c1  inhibition (enzyme activity; inhibitor; 10 µM): 3%
Cc1ccc(Nc2nccc(N(C)c3ccc4c(C)n(C)nc4c3)n2)cc1S(N)(=O)=O  inhibition (enzyme activity; inhibitor; 0.3 µM): 12%
COc1ccc(F)cc1C(=O)NCc1ccc(-c2nn([C@@H](C)C(F)(F)F)c(N)c2C(N)=O)cc1  inhibition (enzyme activity; inhibitor; radiometric; 0.1 µM): 97%
COc1cc2nccc(Oc3ccc(NC(=O)c4c5n(n(-c6ccc(F)cc6)c4=O)CCCC5)cc3)c2cc1OC  inhibition (enzyme activity; inhibitor; 0.1 µM): -7%
CC/C(=N\NC(=O)NCc1cccc(O)c1)c1ccc(O)c(C)c1O  inhibition (enzyme activity; inhibitor; 0.1 µM): -0.2%
CN(C)C1CCN(CC#Cc2nn(C3CCCC3)c3nc(NCc4ccccc4)ncc23)C1 (stereo not drawn)  inhibition (enzyme activity; inhibitor; FRET; 0.1 µM): 8%
CNC(=O)c1cc(Oc2ccc(NC(=O)Nc3ccc(Cl)c(C(F)(F)F)c3)cc2)ccn1  inhibition (enzyme activity; inhibitor; 10 µM): 43%
CNCc1ccc(-c2cc(-c3nc(-c4ccc(S(=O)(=O)C(C)C)cc4)cnc3N)on2)cc1  inhibition (enzyme activity; inhibitor; 0.4 µM): 4%
